Assay outcomes (PubChem BioAssay)
Compounds with a hit are over-represented: about 0.79% of the library has one in this group of screens.
hIAP activ = human IAP activators, primary screen, biochemical, luminescence, uHTS. activation factor at 10 µM. purified human IAP, CDP-Star luminescence, 30 min; stronger effect = higher value; 1 = vehicle-only enzyme, 0 = enzyme-free background. 330,000 tested, 0.16% active. Intestinal-type alkaline phosphatase (Homo sapiens), P09923;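 active = activation factor of the enzyme at least 2-fold when tested at 20 µM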
Target sequence (P09923 whole entry, looked up): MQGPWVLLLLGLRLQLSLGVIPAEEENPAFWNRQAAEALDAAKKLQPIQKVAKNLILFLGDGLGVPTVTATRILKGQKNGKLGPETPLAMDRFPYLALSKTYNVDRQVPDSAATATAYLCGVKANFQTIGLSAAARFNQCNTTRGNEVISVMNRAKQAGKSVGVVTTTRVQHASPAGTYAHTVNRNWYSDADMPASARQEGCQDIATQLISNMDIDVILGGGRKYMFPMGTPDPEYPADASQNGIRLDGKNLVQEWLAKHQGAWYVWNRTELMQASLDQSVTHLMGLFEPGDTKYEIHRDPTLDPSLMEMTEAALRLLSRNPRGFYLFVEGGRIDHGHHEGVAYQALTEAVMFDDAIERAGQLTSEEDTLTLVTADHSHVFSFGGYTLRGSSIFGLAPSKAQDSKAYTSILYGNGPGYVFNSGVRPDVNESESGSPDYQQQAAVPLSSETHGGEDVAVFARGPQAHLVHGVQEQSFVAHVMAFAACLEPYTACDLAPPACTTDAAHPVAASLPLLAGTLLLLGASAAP
hIAP inh = human IAP inhibitors, primary screen, biochemical, luminescence, uHTS | Intestinal-type alkaline phosphatase (Homo sapiens), P09923 | 330,000 tested, 0.12% active | inhibition, % at 10 µM | purified IAP, CDP-Star luminescence, 30 min | AID 2544, 2010;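 active = inhibition reaching a set limit with compound at 10 µM in the primary screen, cut at about 35% in these data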;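 also: plate controls were DMSO wells with enzyme for no effect and no-enzyme buffer wells for full effect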
mIAP act = activators of mouse IAP, primary screen, biochemical, luminescence, uHTS. muIAP, CDP-Star luminescence, 30 min; stronger effect = higher value; 1 = vehicle-only enzyme signal, 0 = enzyme-free wells. activation factor at 10 µM. 330,000 tested, 0.24% active. AID 2805, 2010;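 active = activation factor of at least 2 at 20 µM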
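System: Mouse IAP enzyme | Also added: CDP-Star substrate | Dosing: Compounds dispensed in DMSO | Schedule: 30 min enzyme-substrate-compound incubation at room temperature | Technique: Chemiluminescence readout | Control set: DMSO-only wells and no-enzyme negative control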
bIAP inh = bovine intestinal alkaline phosphatase inhibitors, primary screen, selectivity assay for TNAP inhibitor project, biochemical, bovine IAP, CDP-star luminescence; purified bovine IAP, 30 min; inhibition, % at 20 µM; 190,000 tested, under 10 active;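 active = over 50% inhibition of intestinal alkaline phosphatase at 20 µM in the single-dose screen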
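Incubation: 30 min reaction at room temperature / Material: purified bovine intestinal alkaline phosphatase (IAP) enzyme / Input: enzyme at 1/65,000,000 dilution / Dosing: 20 µM single dose / Signal: CDP-star luminescence signal / Reagent: CDP-star chemiluminescent phosphatase substrate, 30 µM final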
bIAP activator = bovine intestinal alkaline phosphatase activators, primary screen, biochemical, bovine IAP, CDP-star luminescence; activation factor at 20 µM; 200,000 tested, 0.17% active; alkaline phosphatase, intestinal [Bos taurus]; AID 1016, 2008; purified bovine IAP, 30 min; stronger effect = higher value; fold of DMSO-control signal, blank-subtracted;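 active = activation factor of 2 or more at 20 µM, a signal rise over negative controls twice the positive control's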
mIAP inh = inhibitors of mouse IAP, primary screen, biochemical, luminescence, uHTS; intestinal alkaline phosphatase [Mus musculus]; purified mouse IAP, CDP-Star luminescence, 30 min; inhibition, % at 10 µM; 330,000 tested, 0.2% active; AID 2806, 2010;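 active = inhibition of at least 40% at 10 µM in the primary screen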;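 also: plate controls were DMSO with enzyme for no effect and no enzyme wells for full effect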
* hit, by the source's call; i = inactive; x = no result shown.

SMILES	hIAP activ	hIAP inh	mIAP act	bIAP inh	bIAP activator	mIAP inh
Cc1ccc(OCC(=O)NCCCNC(=O)c2cnccn2)cc1C	1.1	-10	1	x	x	-4
CCCOC(=O)c1ccc(Oc2c(-c3ccc(OC)cc3O)n[nH]c2C)cc1	1.8	-80	0.98	-15	1.2	2
COc1cc(/C=C2\N=C3CCCCCN3C2=O)ccc1O	1.1	-7	0.76	x	0.3	24
COc1ccccc1NC(=S)NCc1ccccc1	1.1	-5	0.97	x	x	3
COc1cc(/C=C2/SC(=Nc3ccc(O)cc3)NC2=O)cc(OC)c1O	0.81	19	0.88	12	0.9	12
COc1cccc(/C=C/C(=O)OCC(=O)NCCCc2ccccc2)c1OC	1.1	-14	1	x	x	-1
NS(=O)(=O)c1ccc(N2N=C(c3ccccc3)CC2c2ccccc2)cc1 (configuration not stated)	1.4	-37	2.1*	12	0.9	-105
OC[C@@H]1[C@@H](c2ccc(Cl)cc2)C(c2ccccc2)=NN1c1ccccc1	x	x	2*	x	x	-105
CC(Cc1cccs1)NC(=S)Nc1ccc(Cl)c(Cl)c1 (configuration not stated)	1	0	2*	-18	1.2	-104
CCCCCCC(NC(=O)Cc1ccc2ccccc2c1)C(=O)O (configuration not stated)	x	x	1.2	x	x	-8
Cc1ccc(/C=C2\SC(=S)N(CC3CCCO3)C2=O)o1 (configuration not stated)	1.2	-19	0.83	x	x	17
C=CCC[C@@H](Cc1ccc(F)cc1)C(=O)OCCNC(=O)[C@H](CC=C)CC(=O)NCCO	1.1	-13	1	x	x	-2
CC(=O)N1[C@H](C)C=C[C@]1(Cc1ccccc1)C(=O)NCCc1c[nH]c2ccccc12	0.84	16	0.99	x	x	1
CCCn1c(N)c(C(c2ccc(OC)cc2)N2CCN(c3ccccc3)CC2)c(=O)[nH]c1=O (configuration not stated)	1.3	-25	1.4	-156	2.6*	-38
O=C(O)c1ccccc1C(=O)NCCCn1ccnc1	1.4	-42	1.1	x	x	-13
Cc1cc(C(=O)OCC(=O)Nc2ccccc2Br)c(C)o1	0.99	1	1	x	x	-4
CC(=O)NC(=S)NNC(=O)CCc1ccccc1	1.7	-67	0.96	-118	2.2*	4
COc1cc(/C=C2/C(=O)NN(c3cccc(F)c3)C2=O)ccc1OC(=O)c1ccco1	0.84	16	0.89	-109	2.1*	11
O=C(O)c1cccnc1SCc1cccc(Br)c1	1	-4	1.1	x	x	-8
COc1ccc(/C=N/N2C(=O)CSC2=S)cc1Br	1.1	-13	0.78	x	x	22
O=C(COC(=O)CCNS(=O)(=O)c1ccccc1)NC(=O)Cc1ccccc1	0.92	8	1.1	x	x	-8
O=C(N/N=C/c1ccc(O)cc1)c1cc(-c2ccc3c(c2)OCO3)n[nH]1	0.65	36*	0.86	11	0.9	14
FC(F)Oc1ccc(NC(=S)NC2CCCCCCC2)cc1	1.1	-13	2.6*	x	x	-164
O=C(Nc1ccc(Cl)cc1)C1CCCN(c2cnccn2)C1 (configuration not stated)	1	-2	0.98	x	x	2
O=C(NCCCn1ccnc1)c1cn(-c2ccccc2)nc1-c1ccc(F)cc1	1.2	-21	1.3	-115	2.2*	-28
SMILES	hIAP activ	hIAP inh	mIAP act	bIAP inh	bIAP activator	mIAP inh
COc1ccc(NC(=O)Nc2ccc3c(c2)C(=O)N([C@H](C)CO)C[C@H](C)[C@@H](CN(C)C(=O)Nc2ccc(C(F)(F)F)cc2)O3)cc1	1.1	-12	2.1*	x	x	-111
O=C(COC(=O)C1CC2C=CC1C2)Nc1c(Br)cc([N+](=O)[O-])cc1Br (configuration not stated)	0.95	5	0.99	x	x	1
Cc1ccc(NC(=O)N/C=C/c2ccccc2)cc1	0.95	5	2.2*	16	0.8	-123
COc1cc(/C=C(\C#N)C(=O)Nc2cccc3ncccc23)ccc1O	0.57	42*	0.94	-8	1.1	6
Cc1ccc(C)c(OCCC(=O)Nc2cccc(S(=O)(=O)N3CCCCC3)c2)c1	1	-2	2*	x	x	-105
O=C(NC(=S)Nc1ccccc1N1CCOCC1)c1ccc(-c2cc(Cl)ccc2Cl)o1	1.2	-15	0.87	-289	3.9*	13
CSc1sc(C(=O)Nc2ccc(F)cc2F)c2c1C=CCC2	0.79	21	0.9	x	x	10
CN(C)c1ccc(N=Nc2cccc(F)c2)cc1	0.95	5	0.88	x	x	12
CCOC(=O)C1CCN(C(=O)C2(NC(=O)Nc3ccccc3C)CCCCC2)CC1	1.2	-21	1.1	x	x	-7
Cn1c2ccccc2c(=O)c2ccc(NCCc3cccs3)cc21	1.1	-10	0.82	x	x	18
CCOc1ccccc1OCCCC(=O)N1CCN(S(=O)(=O)c2ccc(C)cc2C)CC1	1.1	-8	1	x	x	-3
COCCn1c(N/N=C(C)/C=C/c2ccccc2)nc2c1c(=O)[nH]c(=O)n2C	x	x	x	-179	2.8*	x
O=C(Nc1ccc(NC(=O)c2ccc(Cl)c(S(=O)(=O)N3CCOCC3)c2)cc1)c1ccccc1	1.2	-15	1.1	x	x	-6
Cc1ccc(N(CC(=O)NCCc2ccccc2)C(=O)CCC(=O)Nc2cc(C)ccn2)cc1	0.82	18	1.1	x	x	-6
COc1cccc(NC(=S)NC2CC3CCCC(C2)N3CC(C)C)c1 (configuration not stated)	1.1	-11	2.8*	-6	1.1	-179
COc1ccc(S(=O)(=O)Nc2cccc(/C=C/C(=O)O)c2)cc1	0.96	4	1	-357	4.6*	-1
Cc1cc(NC(=O)Nc2ccccc2F)ccc1Br	1.1	-5	3.1*	6	0.9	-205
S=C(NCCSCc1c(Cl)cccc1Cl)Nc1ccccc1	1.1	-6	2.5*	26	0.7	-148
CC(O)c1nc2ccccc2n1C/C=C/c1ccccc1 (configuration not stated)	1.1	-8	0.94	-1	1	6
CCCCn1c(=N)n(CC(=O)c2ccco2)c2ccccc21	0.88	12	1.1	18	0.8	-7
C/C(=N\Nc1cccc2cccnc12)c1ccccc1O	0.96	4	0.92	2	1	8
CCn1c(SCc2nc3ccccc3[nH]2)nnc1-c1ccccc1OC	0.87	13	0.98	-133	2.3*	2
FC(F)Sc1ccc(NC(=S)NCC2CCCCC2)cc1	0.91	9	3.3*	x	0.3	-228
